Results: ChEMBL document CHEMBL4052826, “Design and Synthesis of Novel Reactive Oxygen Species Inducers for the Treatment of Pancreatic Ductal Adenocarcinoma” (J Med Chem, 2018)
Calls of active or inactive are those of the source. The rule behind the calls is not given here.

Legend:
[1] = test system: MIA PaCa-2; assay: Cytotoxicity against human MIAPaCa2 cells assessed as decrease in cell proliferation after 72 hrs by MTT assay; format: functional, cell-based; settings: MIA PaCa-2, 72 h
How it was run: (§1)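 MTT assay. Cells (3000–8000/well) attached overnight in RPMI1640 with 10% FBS; the GR line was kept with 200 nM gemcitabine. Serial dilutions (30 nM–10 μM for most lines) were applied for 72 h. MTT was added at a final 300 μg/mL for 3 h at 37°C, formazan was dissolved in DMSO and A570 read. Inhibition = (1 − OD treated/OD control) × 100. IC50 given as mean ± SD, three independent experiments.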

[2] = test system: MIA PaCa-2; assay: Cytotoxicity against gemcitabine-resistant human MIAPaCa2 cells assessed as decrease in cell proliferation after 72 hrs by MTT assay; format: functional, cell-based; settings: MIA PaCa-2, 72 h; how it was run: as §1
[3] = Cytotoxicity against HPDEC assessed as decrease in cell proliferation after 72 hrs by MTT assay; format: cell-based; settings: Homo sapiens; how it was run: as §1
[4] = test system: MIA PaCa-2; assay: Antitumor activity against human MIAPaCa2 cells xenografted in NOD/SCID mouse assessed as tumor volume at 15 mg/kg administered once a week for 48 days (reference value: 1503 +/- 189 mm'3); format: functional
How it was run: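 MIA PaCa-2 cells (2.0 × 10^6 in RPMI1640) were injected subcutaneously into the dorsal flank of 6-week NOD/SCID mice. Mice were randomized at 75 mm3 mean tumor size (vehicle n=4, treated n=3) and dosed at 15 mg/kg once weekly for 48 days. Tumors were measured by caliper twice weekly, with V = d2 × D/2. Values are mean ± SEM, and p values are from an unpaired t test.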

[5] = test system: MIA PaCa-2; assay: Antitumor activity against human MIAPaCa2 cells xenografted in NOD/SCID mouse at 15 mg/kg administered twice a week for 15 days; format: functional, organism-based
How it was run: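 MIA PaCa-2 subcutaneous xenografts in NOD/SCID mice, randomized at 75 mm3. Test agent was given at 5 mg/kg five times a week. Gemcitabine was given at 15 mg/kg either once weekly for 48 days or twice weekly for 15 days. Groups were n=3–4. Tumor volume was measured by caliper, given as mean ± SEM, and compared by unpaired t test.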

[6] = test system: Mus musculus; assay: Toxicity in NOD/SCID mouse xenografted with human MIAPaCa2 cells assessed as body weight loss at 15 mg/kg administered once a week for 48 days; format: organism-based; settings: in vivo, 1152 h
How it was run: (§2)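 MIA PaCa-2 xenografted NOD/SCID mice randomized at 75 mm3 into vehicle (n=4), once-weekly (n=3) or twice-weekly (n=4) groups; 15 mg/kg given once a week for 48 days or twice a week for 15 days. Body weight followed; mean ± SEM.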

[7] = test system: Mus musculus; assay: Toxicity in NOD/SCID mouse xenografted with human MIAPaCa2 cells assessed as body weight loss at 15 mg/kg administered twice a week for 15 days; format: organism-based; settings: in vivo, 360 h; how it was run: as §2
[8] = test system: MIA PaCa-2; assay: Induction of reactive oxygen species generation in human MIAPaCa2 cells at 1.1 to 10 uM after 24 hrs in presence of NAC by H2DCFDA reactivity assay; format: functional, cell-based
How it was run: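 H2DCFDA assay. Trypsinized MIA PaCa-2 cells in suspension were loaded with 20 μM H2DCFDA for 30 min at 37°C, washed and plated at 20,000/well. After 30 min they were treated with compound at 10, 3.3 or 1.1 μM. Fluorescence was read at 493/523 nm over time. DMSO basal and unstained controls were included. NAC pretreatment, where used, was 5 mM for 30 min. Duplicates, three independent experiments.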

[9] = test system: MIA PaCa-2; assay: Cytotoxicity against human MIAPaCa2 cells assessed as decrease in cell proliferation after 72 hrs in presence of NAC by MTT assay; format: functional, cell-based
How it was run: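 MIA PaCa-2 cells were treated for 72 h with compound in the presence of 5 mM NAC. Viability was read by MTT (final 300 μg/mL, 3 h, A570). Mean ± SD of three independent experiments.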

[10] = Induction of compound aggregation
[11] = Induction of compound colloidal behavior
[12] = test system: MIA PaCa-2; assay: Induction of reactive oxygen species generation in human MIAPaCa2 cells assessed as upregulation of NQO1 gene expression after 4 hrs by Bru-seq analysis; format: functional, cell-based
[13] = test system: MIA PaCa-2; assay: Induction of reactive oxygen species generation in human MIAPaCa2 cells assessed as upregulation of HMOX1 gene expression after 4 hrs by Bru-seq analysis; format: functional, cell-based
[14] = test system: MIA PaCa-2; assay: Induction of unfolded protein response in human MIAPaCa2 cells assessed as upregulation of DDIT3 gene expression after 4 hrs by Bru-seq analysis; format: functional, cell-based
[15] = test system: MIA PaCa-2; assay: Induction of unfolded protein response in human MIAPaCa2 cells assessed as upregulation of HSPA5 gene expression after 4 hrs by Bru-seq analysis; format: functional, cell-based
How it was run: (§3)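 Nascent RNA sequencing (Bru-seq): 4×10^6 MIA PaCa-2 cells seeded in 10 cm dishes, treated next day for 4 h with drug or DMSO. Bromouridine (2 mM final) added for the last 30 min. Total RNA taken in TRIZOL; labeled RNA immunocaptured, converted to cDNA libraries and deep sequenced. Signal compared with DMSO-treated cells.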

[16] = test system: MIA PaCa-2; assay: Induction of unfolded protein response in human MIAPaCa2 cells assessed as upregulation of CHOP expression at 5 uM by Western blot analysis; format: functional, cell-based; settings: TDE = time-dependent effect
How it was run: (§4)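 Immunoblotting. Cells (4×10^5) in 60 mm dishes were treated, lysed 30 min at 4°C and quantified by BCA. 40 μg protein was run on SDS-PAGE and transferred to PVDF. Primary antibodies (1:1000) incubated overnight at 4°C, then Dylight 800 secondary, with fluorescent scanning. Bands were normalized to GAPDH or actin loading controls. Mean ± SD, three independent experiments, Student's t-test.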

[17] = test system: MIA PaCa-2; assay: Induction of unfolded protein response in human MIAPaCa2 cells assessed as upregulation of GRP78 expression at 5 uM by Western blot analysis; format: functional, cell-based; settings: TDE = time-dependent effect
How it was run: (§5)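 Cells (4×10^5) seeded in 60 mm dishes, cultured in RPMI1640 with 10% FBS, 5% CO2, 37°C, then compound-treated. Lysed 30 min at 4°C, BCA-quantified, 40 μg protein resolved by SDS-PAGE, transferred to PVDF, probed overnight at 4°C with primary antibodies (1:1000; GAPDH or actin loading control), then Dylight 800 secondary; fluorescence scanned. Bands normalized to loading control; mean ± SD, three independent experiments.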

[18] = test system: PANC-1; assay: Induction of unfolded protein response in human PANC1 cells assessed as upregulation of GRP78 expression at 5 uM by Western blot analysis; format: functional, cell-based; settings: TDE = time-dependent effect; how it was run: as §5
[19] = test system: BXPC-3; assay: Induction of unfolded protein response in human BxPC3 cells assessed as upregulation of GRP78 expression at 5 uM by Western blot analysis; format: functional, cell-based; settings: TDE = time-dependent effect; how it was run: as §4
[20] = test system: PANC-1; assay: Induction of unfolded protein response in human PANC1 cells assessed as upregulation of CHOP expression at 5 uM by Western blot analysis; format: functional, cell-based; settings: TDE = time-dependent effect; how it was run: as §5
[21] = test system: BXPC-3; assay: Induction of unfolded protein response in human BxPC3 cells assessed as upregulation of CHOP expression at 5 uM by Western blot analysis; format: functional, cell-based; settings: TDE = time-dependent effect; how it was run: as §4
[22] = test system: MIA PaCa-2; assay: Induction of reactive oxygen species generation in human MIAPaCa2 cells assessed as upregulation of HO-1 expression at 5 uM after 4 to 24 hrs by Western blot analysis; format: functional, cell-based; how it was run: as §4
[23] = test system: BXPC-3; assay: Induction of reactive oxygen species generation in human BxPC3 cells assessed as upregulation of HO-1 expression at 5 uM after 4 to 24 hrs by Western blot analysis; format: functional, cell-based; how it was run: as §4
[24] = test system: PANC-1; assay: Induction of reactive oxygen species generation in human PANC1 cells assessed as upregulation of HO-1 expression at 5 uM after 4 to 24 hrs by Western blot analysis; format: functional, cell-based; how it was run: as §4
[25] = test system: MIA PaCa-2; assay: Induction of reactive oxygen species generation in human MIAPaCa2 cells assessed as upregulation of NQO1 expression at 5 uM after 4 to 24 hrs by Western blot analysis; format: functional, cell-based; how it was run: as §4
[26] = test system: BXPC-3; assay: Induction of reactive oxygen species generation in human BxPC3 cells assessed as upregulation of NQO1 expression at 5 uM after 4 to 24 hrs by Western blot analysis; format: functional, cell-based; how it was run: as §4
[27] = test system: MIA PaCa-2; assay: Induction of apoptosis signaling in human MIAPaCa2 cells at 3 times IC50 after 4 hrs by IPA analysis; format: functional, cell-based
[28] = test system: MIA PaCa-2; assay: Downregulation of Sp1 gene expression in human MIAPaCa2 cells at IC50 to 3 times IC50 after 4 hrs by Bru-seq analysis; format: functional, cell-based
[29] = test system: MIA PaCa-2; assay: Downregulation of Sp3 gene expression in human MIAPaCa2 cells at IC50 to 3 times IC50 after 4 hrs by Bru-seq analysis; format: functional, cell-based
[30] = test system: MIA PaCa-2; assay: Downregulation of Sp4 gene expression in human MIAPaCa2 cells at IC50 to 3 times IC50 after 4 hrs by Bru-seq analysis; format: functional, cell-based
[31] = test system: MIA PaCa-2; assay: Inhibition of mtDNA transcription from HSP2 promoter in human MIAPaCa2 cells at 3 times IC50 after 4 hrs by Bru-seq analysis; format: functional, cell-based; how it was run: as §3
[32] = test system: MIA PaCa-2; assay: Downregulation of COX-3 expression in human MIAPaCa2 cells at 5 uM after 4 to 24 hrs by Western blot method; format: functional, cell-based; how it was run: as §4
[33] = test system: MIA PaCa-2; assay: Inhibition of mtDNA transcription from LSP promoter in human MIAPaCa2 cells at 3 times IC50 after 4 hrs by Bru-seq analysis; format: functional, cell-based; how it was run: as §3
[34] = test system: MIA PaCa-2; assay: Inhibition of mtDNA transcription from HSP1 promoter in human MIAPaCa2 cells at 3 times IC50 after 4 hrs by Bru-seq analysis; format: functional, cell-based; how it was run: as §3
[35] = test system: PANC-1; assay: Cytotoxicity against human PANC1 cells assessed as decrease in cell proliferation after 72 hrs by MTT assay; format: functional, cell-based; settings: PANC-1, 72 h; how it was run: as §1
[36] = test system: BXPC-3; assay: Cytotoxicity against human BxPC3 cells assessed as decrease in cell proliferation after 72 hrs by MTT assay; format: functional, cell-based; settings: BXPC-3, 72 h; how it was run: as §1

Nc1ccn([C@@H]2O[C@H](CO)[C@@H](O)C2(F)F)c(=O)n1 [GEMCITABINE]
IC50 [1]: 110 nM
IC50 [2]: 3300 nM
IC50 [3]: 140 nM
Activity [4]: 387 mm3
Activity [5]: Active
Activity [6]: Non-Toxic
Activity [7]: Non-Toxic

CC(=O)c1cccc(NC2=CC(=O)c3ncncc3C2=O)c1
IC50 [1]: 2300 nM
IC50 [2]: 3600 nM
IC50 [3]: 4500 nM
Activity [8]: inactive
Activity [9]: inactive
Activity [10]: Active
Activity [11]: Active
Activity [12]: Dose-dependent effect
Activity [13]: Dose-dependent effect
Activity [14]: Dose-dependent effect
Activity [15]: Dose-dependent effect
Activity [16]: Tde
Activity [17]: Tde
Activity [18]: Tde
Activity [19]: Tde
Activity [20]: Tde
Activity [21]: Tde
Activity [22]: Active
Activity [23]: Active
Activity [24]: inactive
Activity [25]: inactive
Activity [26]: inactive
Activity [27]: Active
Activity [28]: inactive
Activity [29]: inactive
Activity [30]: inactive
inhibition [31]: Active
Activity [32]: Active
inhibition [33]: Active
inhibition [34]: inactive
IC50 [35]: 900 nM
IC50 [36]: 5200 nM
